{"source": "PubChem BioAssay AID652075", "about": "(The Scripps Research Institute Molecular Screening Center, 2013)", "biological_target": "Voltage-gated inwardly rectifying potassium channel KCNH2 (Homo sapiens) (UniProt Q12809)", "sequence (Q12809 whole entry, looked up)": "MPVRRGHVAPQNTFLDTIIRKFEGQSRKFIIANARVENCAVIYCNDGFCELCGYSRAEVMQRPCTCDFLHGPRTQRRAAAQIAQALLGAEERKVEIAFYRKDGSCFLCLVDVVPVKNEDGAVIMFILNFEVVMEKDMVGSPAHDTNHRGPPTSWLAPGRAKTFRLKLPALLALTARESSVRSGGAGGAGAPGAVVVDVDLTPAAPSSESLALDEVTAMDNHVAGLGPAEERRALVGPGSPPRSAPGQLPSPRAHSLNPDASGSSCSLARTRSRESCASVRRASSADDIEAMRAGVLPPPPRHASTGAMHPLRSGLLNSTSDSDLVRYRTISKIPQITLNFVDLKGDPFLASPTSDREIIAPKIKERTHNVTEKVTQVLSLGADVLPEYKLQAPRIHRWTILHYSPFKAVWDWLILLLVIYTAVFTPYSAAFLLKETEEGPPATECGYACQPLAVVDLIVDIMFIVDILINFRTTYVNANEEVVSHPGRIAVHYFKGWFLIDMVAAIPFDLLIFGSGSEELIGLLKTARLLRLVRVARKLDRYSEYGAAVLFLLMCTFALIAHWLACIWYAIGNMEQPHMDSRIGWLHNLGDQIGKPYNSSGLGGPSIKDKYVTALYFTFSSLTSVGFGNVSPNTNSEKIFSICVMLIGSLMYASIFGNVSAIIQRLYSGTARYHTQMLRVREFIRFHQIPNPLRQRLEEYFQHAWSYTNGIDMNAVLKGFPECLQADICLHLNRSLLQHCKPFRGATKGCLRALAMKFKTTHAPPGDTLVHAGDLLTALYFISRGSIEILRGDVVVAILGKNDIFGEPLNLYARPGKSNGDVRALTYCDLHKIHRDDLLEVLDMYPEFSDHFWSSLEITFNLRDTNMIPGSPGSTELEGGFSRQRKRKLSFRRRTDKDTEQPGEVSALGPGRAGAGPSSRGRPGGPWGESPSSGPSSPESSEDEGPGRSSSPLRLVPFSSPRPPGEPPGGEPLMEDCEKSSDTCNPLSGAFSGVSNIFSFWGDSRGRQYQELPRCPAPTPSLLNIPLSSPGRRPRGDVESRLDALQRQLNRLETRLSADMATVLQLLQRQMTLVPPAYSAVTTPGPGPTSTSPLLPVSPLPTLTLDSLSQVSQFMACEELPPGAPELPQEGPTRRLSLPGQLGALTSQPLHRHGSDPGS", "test": "KCNH2 channel binding inhibition – biochemical, radiometric, counter-screen for OPRK1 antagonist project, late-stage follow-up (AID 652075)", "details": "hERG radioligand binding displacement, CEREP; at 10 µM; stronger effect = higher value", "summary_of_the_method": "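Material: hERG radioligand binding | Also added: Radiolabelled ligand, excess unlabelled ligand for nonspecific binding | Doses: Single test compound dose of 10 µM | Technique: Radioligand binding | Evaluation: Percent inhibition of specific binding versus control, negatives denoting stimulation | Control set: Excess unlabelled ligand for nonspecific binding | Replicates: Duplicate measurements per compound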", "note": "Activity calls are given as the source filed them.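 How the source made its calls: active means hERG binding inhibition of 50% or more, or stimulation of 50% or more, shown as inhibition of -50% or lower; inactive means the rest.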"}
{"smiles": "COC(=O)c1cc(Br)cnc1N1CCC(NC2CCCCC2)C(O)C1", "note": "(stereo unspecified)", "values": [{"measurement": "inhibition", "value": "39.3% (inactive)"}]}
